Published values from different studies.
Lines come from different studies, so protocols differ.
Cell line: HL-60
Effect on: cell growth or viability

| Compound | technique | time | IC50 |
| --- | --- | --- | --- |
| c1ccc(-c2cc(CNc3cccc4cccnc34)on2)cc1 | MTS | 72 h | 79.6 µM |
| O=C(CSc1nc2ccccc2s1)N/N=C/c1ccc(OCC(=O)Nc2cccc(Cl)c2)cc1 | MTS | 72 h | > 100 µM |
| FC(F)(F)c1cc(OCc2cc(-c3ccccc3)no2)c2ccccc2n1 | MTS | 72 h | > 100 µM |
| COc1cc([C@@H]2c3cc4c(cc3[C@@H](O[C@@H]3O[C@@H]5CO[C@@H](C)O[C@H]5[C@H](O)[C@H]3O)[C@H]3COC(=O)[C@H]23)OCO4)cc(OC)c1O | MTS | 72 h | 0.3 µM |
| COc1cc([C@@H]2c3cc4c(cc3[C@@H](O[C@@H]3O[C@@H]5CO[C@@H](C)O[C@H]5[C@H](O)[C@H]3O)[C@H]3COC(=O)[C@H]23)OCO4)cc(OC)c1O | XTT | 75 h | 1.22 µM |
| Nc1cccc2c1C(=O)N(C1CCC(=O)NC1=O)C2=O (stereo not drawn) | CCK-8 | 7 days | > 10 µM |
| Nc1ccccc1NC(=O)c1ccc(Cn2cnc3c(Nc4ccc(Br)cc4F)ncnc32)cc1 | MTT | 72 h | 0.99 µM |
| N#Cc1ccc(-c2cc(COc3cc(C(F)(F)F)nc4ccccc34)on2)cc1 | MTS | 72 h | 62.2 µM |
| O=C(NO)c1ccc(Cn2cnc3c(Nc4ccc(Cl)cc4)ncnc32)cc1 | MTT | 72 h | 0.62 µM |
| O=C(CSc1nc2ccccc2s1)N/N=C/c1ccc(OCC(=O)Nc2cccc(Br)c2)cc1 | MTS | 72 h | > 100 µM |
| COc1ccc(Nc2ncnc3c2ncn3Cc2ccc(C(=O)Nc3ccccc3N)cc2)cc1 | MTT | 72 h | 4.12 µM |
| FC(F)(F)c1ccc(-c2cc(CNc3cccc4cccnc34)on2)cc1 | MTS | 72 h | > 100 µM |
